Experimental data published in ChEMBL document CHEMBL2417469, “Synthesis of novel analogs of 2-pyrazoline obtained from [(7-chloroquinolin-4-yl)amino]chalcones and hydrazine as potential antitumor and antimalarial agents” (Eur J Med Chem, 2013).

What was measured:
Assay type in all cases: functional
[1] = test system: 786-0; assay: Cytotoxicity against human 786-0 cells after 48 hrs by SRB assay; details: 786-0, 48 h
Method in brief: (§1)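 NCI 60-cell-line screen. Cells preincubated 24 h at 37 °C, 5% CO2; time-zero plates TCA-fixed. Compounds dissolved in DMSO and tested at five concentrations (100, 10, 1.0, 0.1, 0.01 µM) for 48 h continuous exposure. Adherent cells fixed with cold TCA (10% final), then SRB stained; absorbance at 515 nm. GI50, TGI and LC50 calculated from growth relative to time-zero and untreated controls.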

[2] = test system: SK-MEL-28; assay: Cytotoxicity against human SK-MEL-28 cells after 48 hrs by SRB assay; details: SK-MEL-28, 48 h; method in brief: as §1
[3] = test system: SK-MEL-5; assay: Cytotoxicity against human SK-MEL-5 cells after 48 hrs by SRB assay; details: SK-MEL-5, 48 h; method in brief: as §1
[4] = test system: UO-31; assay: Cytotoxicity against human UO31 cells after 48 hrs by SRB assay; details: UO-31, 48 h
Method in brief: (§2)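 NCI 60-cell screen. Cells grew 24 h (37 °C, 5% CO2) before compound was added. Compounds were in DMSO and diluted in medium with gentamicin, then tested at five levels (100, 10, 1.0, 0.1, 0.01 µM) with 48 h continuous exposure. Adherent cells were fixed with TCA (10% final) and stained with 0.4% SRB, absorbance read at 515 nm. A time-zero plate was included. LC50 is the concentration giving 50% loss of protein relative to time zero.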

[5] = test system: M14; assay: Cytotoxicity against human M14 cells after 48 hrs by SRB assay; details: M14, 48 h; method in brief: as §1
[6] = test system: RPMI-8226; assay: Cytotoxicity against human RPMI8226 cells after 48 hrs by SRB assay; details: RPMI-8226, 48 h; method in brief: as §1
[7] = test system: UACC-62; assay: Cytotoxicity against human UACC62 cells after 48 hrs by SRB assay; details: UACC-62, 48 h; method in brief: as §2
[8] = test system: SF-295; assay: Cytotoxicity against human SF295 cells after 48 hrs by SRB assay; details: SF-295, 48 h; method in brief: as §1
[9] = test system: SN12C; assay: Cytotoxicity against human SN12C cells after 48 hrs by SRB assay; method in brief: as §1
[10] = test system: MDA-MB-435; assay: Cytotoxicity against human MDA-MB-435 cells after 48 hrs by SRB assay; details: MDA-MB-435, 48 h; method in brief: as §1
[11] = test system: T47D; assay: Cytotoxicity against human T47D cells after 48 hrs by SRB assay; method in brief: as §2
[12] = test system: NCI-H522; assay: Cytotoxicity against human NCI-H522 cells after 48 hrs by SRB assay; details: NCI-H522, 48 h; method in brief: as §1
[13] = test system: CCRF-CEM; assay: Cytotoxicity against human CCRF-CEM cells after 48 hrs by SRB assay; method in brief: as §1
[14] = test system: SNB-75; assay: Cytotoxicity against human SNB75 cells after 48 hrs by SRB assay; details: SNB-75, 48 h; method in brief: as §2
[15] = test system: HCT-116; assay: Cytotoxicity against human HCT116 cells after 48 hrs by SRB assay; details: HCT-116, 48 h; method in brief: as §1
[16] = test system: OVCAR-4; assay: Cytotoxicity against human OVCAR4 cells after 48 hrs by SRB assay; details: OVCAR-4, 48 h; method in brief: as §1
[17] = test system: LOX IMVI; assay: Cytotoxicity against human LOXIMVI cells after 48 hrs by SRB assay; method in brief: as §1
[18] = test system: A498; assay: Cytotoxicity against human A498 cells after 48 hrs by SRB assay; details: A498, 48 h; method in brief: as §1
[19] = test system: HOP-62; assay: Cytotoxicity against human HOP62 cells after 48 hrs by SRB assay; details: HOP-62, 48 h; method in brief: as §1
[20] = test system: KM12; assay: Cytotoxicity against human KM12 cells after 48 hrs by SRB assay; details: KM12, 48 h; method in brief: as §1
[21] = test system: Malme-3M; assay: Cytotoxicity against human MALME-3M cells after 48 hrs by SRB assay; method in brief: as §1
[22] = test system: SK-MEL-2; assay: Cytotoxicity against human SK-MEL-2 cells after 48 hrs by SRB assay; details: SK-MEL-2, 48 h; method in brief: as §1
[23] = test system: NCI-H23; assay: Cytotoxicity against human NCI-H23 cells after 48 hrs by SRB assay; details: NCI-H23, 48 h; method in brief: as §1
[24] = test system: NCI-H226; assay: Cytotoxicity against human NCI-H226 cells after 48 hrs by SRB assay; details: NCI-H226, 48 h; method in brief: as §1
[25] = test system: A549; assay: Cytotoxicity against human A549/ATCC cells after 48 hrs by SRB assay; details: A549, 48 h; method in brief: as §1
[26] = test system: MDA-MB-231; assay: Cytotoxicity against human MDA-MB-231 cells after 48 hrs by SRB assay; details: MDA-MB-231, 48 h; method in brief: as §1
[27] = test system: MOLT-4; assay: Cytotoxicity against human MOLT4 cells after 48 hrs by SRB assay; details: MOLT-4, 48 h; method in brief: as §1
[28] = test system: COLO 205; assay: Cytotoxicity against human COLO205 cells after 48 hrs by SRB assay; details: COLO 205, 48 h; method in brief: as §1
[29] = test system: UACC-257; assay: Cytotoxicity against human UACC257 cells after 48 hrs by SRB assay; details: UACC-257, 48 h; method in brief: as §2
[30] = test system: DU-145; assay: Cytotoxicity against human DU145 cells after 48 hrs by SRB assay; details: DU-145, 48 h; method in brief: as §1
[31] = test system: OVCAR-3; assay: Cytotoxicity against human OVCAR3 cells after 48 hrs by SRB assay; details: OVCAR-3, 48 h; method in brief: as §1
[32] = test system: SNB-19; assay: Cytotoxicity against human SNB19 cells after 48 hrs by SRB assay; details: SNB-19, 48 h; method in brief: as §2
[33] = test system: HOP-92; assay: Cytotoxicity against human HOP92 cells after 48 hrs by SRB assay; details: HOP-92, 48 h; method in brief: as §1
[34] = test system: HCC 2998; assay: Cytotoxicity against human HCC2998 cells after 48 hrs by SRB assay; details: HCC 2998, 48 h; method in brief: as §1
[35] = read-out: LC50 (the source's name)

`O=CN1N=C(c2cccc(Nc3ccnc4cc(Cl)ccc34)c2)CC1c1ccccc1` (stereo not drawn) gave a GI50 [1] of 0.59 µM, an LC50 [1] of over 100 µM and a GI50 [2] of 0.76 µM. For the same compound, the CC50 [2, 35] was over 100 µM, the GI50 [3] was 0.29 µM and the LC50 (concentration killing 50% of cells present at time zero) [3] was 64.2 µM. For the same compound, the GI50 [4] was 0.41 µM, the LC50 [4] was over 100 µM and the GI50 [5] was 0.33 µM. The CC50 [5, 35] was over 100 µM, the GI50 [6] was 0.49 µM and the LC50 (concentration killing 50% of cells) [6] was over 100 µM. For the same compound, the GI50 [7] was 0.53 µM, the CC50 [7, 35] was over 100 µM and the GI50 [8] was 0.37 µM. The LC50 [8] was 41.2 µM, the GI50 [9] was 0.63 µM and the LC50 (50% net cell kill relative to time zero) [9] was over 100 µM. The GI50 [10] was 0.13 µM, the LC50 [10] was over 100 µM and the GI50 [11] was 0.34 µM. The LC50 (concentration giving 50% cell kill relative to time zero) [11] was over 100 µM, the GI50 [12] was 0.21 µM and the CC50 [12, 35] was over 100 µM. It also gave a GI50 [13] of 0.37 µM, an LC50 (concentration killing 50% of cells relative to time zero) [13] of over 100 µM and a GI50 [14] of 0.22 µM. It also gave an LC50 (50% net cell kill) [14] of over 100 µM, a GI50 [15] of 0.39 µM and an LC50 [15] of 4.75 µM. The GI50 [16] was 0.56 µM, the LC50 [16] was over 100 µM and the GI50 [17] was 0.45 µM. The LC50 [17] was 4.23 µM, the GI50 [18] was 0.23 µM and the CC50 [18, 35] was over 100 µM. It also gave a GI50 [19] of 0.51 µM, an LC50 (50% lethal concentration) [19] of over 100 µM and a GI50 [20] of 0.29 µM. The LC50 (concentration killing 50% of cells) [20] was over 100 µM, the GI50 [21] was 0.37 µM and the LC50 [21] was over 100 µM. It also gave a GI50 [22] of 0.26 µM, an LC50 [22] of over 100 µM and a GI50 [23] of 0.61 µM. For the same compound, the CC50 [23, 35] was over 100 µM, the GI50 [24] was 6.91 µM and the LC50 (50% lethal concentration) [24] was over 100 µM. The GI50 [25] was 0.54 µM, the CC50 [25, 35] was over 100 µM and the GI50 [26] was 1.15 µM. For the same compound, the LC50 (concentration killing 50% of cells present at time zero) [26] was over 100 µM, the GI50 [27] was 0.39 µM and the LC50 [27] was over 100 µM. It also gave a GI50 [28] of 0.36 µM, an LC50 [28] of 7.92 µM and a GI50 [29] of 0.33 µM. It also gave an LC50 [29] of over 100 µM, a GI50 [30] of 0.44 µM and an LC50 (concentration killing 50% of cells) [30] of over 100 µM. For the same compound, the GI50 [31] was 0.28 µM, the LC50 [31] was 7.38 µM and the GI50 [32] was 0.6 µM. For the same compound, the LC50 [32] was over 100 µM, the GI50 [33] was 0.21 µM and the LC50 (concentration killing 50% of cells) [33] was over 100 µM. The GI50 [34] was 1.22 µM and the LC50 [34] was over 100 µM.
